Compound activity as filed in PubChem BioAssay.
Arrestin-AP2 inh = inhibitors of beta-arrestin/AP2 binding, primary screen, biochemical, GPCR trafficking, flow cytometry; inhibition, % at 10 µM; 340,000 compounds, 0.31% hits; beta-arrestin 1 C-terminal peptide binding to AP2 beta2-adaptin appendage (human); FITC-arrestin peptide / GST-AP2 beads; AP2 beta2 appendage carries R879A mutation;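 active = inhibition above a set limit, near 3 SD of compounds lacking own fluorescence, cut at about 54% in these data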
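Material – AP2 appendage R879A on GSH beads · Buffer or medium – PBS with 0.05% Tween 20 and 0.1% BSA · Probe or stimulus – fluorescein-tagged arrestin peptide at 50 nM final · Incubation – compound with beads 12 min RT, then probe 1 h RT · Detection – high-throughput flow cytometry of beads, ex 488, em 535 nm · Evaluation – percent response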
NLRP3 yeast inh = NALP3 inflammasome inhibitors in reconstituted yeast, primary screen, luminescence, uHTS | Yeast reconstituted NLRP3/ASC/caspase-1, beta-gal luminescence, 24 h | inhibition, % at 10 µM | 330,000 compounds, 0.39% hits;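 active = inhibition of 50% or more; inactive = inhibition below 50%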
PolyA inhibitor = polyadenylation inhibitors in yeast reporter cells, primary screen, luminescence, S. cerevisiae; S. cerevisiae SKY197-pL101 polyadenylation reporter, beta-gal luminescence; efflux-impaired pdr1/pdr3 knockout yeast; score 100 = 6 SD above DMSO; activity score, % at 12 µM; 300,000 compounds, 0.02% hits; AID 1875, 2009;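 active = lowest replicate activity score at least 50, where 100 means six control SD above control mean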;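 note: yeast exposed to compound for 9 h at 30 °C; higher score means more reporter readthrough which indicates perturbed polyadenylation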
NALP1 inh = NALP1 inflammasome inhibitors in reconstituted yeast, colorimetric, S. cerevisiae, triplicate retest. S. cerevisiae NALP1/ASC/caspase-1 growth, X-gal OD620, 72 h. inhibition, % at 10 µM. 280,000 compounds, 0.61% hits; in the data active = inhibition mostly above about 24%, no sharp cut-off; inactive = mostly below about 32%
DSG3 Ab inh = inhibitors of pemphigus antibody binding to DSG3, primary screen, biochemical, bead-based, flow cytometry, scFv-GFP; DSG3-coupled beads, scFv-anti-DSG3-GFP binding; hits give low values; 310,000 compounds, 0.48% hits; Desmoglein-3 (Homo sapiens), P32926; binding (percent of control), % at 10 µM;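 active = binding more than 3 SD below its plate's average and above zero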;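 note: hits lower antibody fragment binding to DSG3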
ALR inh = inhibitors of human ALR sulfhydryl oxidase, primary screen, biochemical, H2O2 detection, HRP-luminol luminescence, single point; purified ALR, DTT oxidation; AID 485317, 2010; 290,000 compounds, 3.8% hits; inhibition, % (concentration not given with the values); FAD-linked sulfhydryl oxidase ALR (Homo sapiens), P55789;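 active = mean replicate inhibition above about 79%, with every replicate also reaching it, limit read from the data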
Hits are given with their value; - = inactive; . = no result shown. This is a sample that favours compounds with a hit; in the whole collection about 4.6% have one here.

SMILES	Arrestin-AP2 inh	NLRP3 yeast inh	PolyA inhibitor	NALP1 inh	DSG3 Ab inh	ALR inh
CCOC(=O)c1ccc(N2C(=O)CC(N3CCCC(C)C3)C2=O)cc1 (stereo not given)	-	-	-	104.8	-	-
c1ccc(CN2CCCC3(CCCN(Cc4nc(COc5ccccc5)no4)C3)C2)cc1 (stereo not given)	-	-	-	-	-	-
O=C(NC1CCCCC1)C(c1ccco1)N(C(=O)c1csnn1)c1cccc(Cl)c1 (stereo not given)	-	-	-	-	-	-
Cc1c(Cl)cccc1NC(=O)CCN1C(=O)C2CC=CCC2C1=O (stereo not given)	-	-	-	-	.	-
CC(=O)N1CCN(c2ccc(NCc3cccc4ccccc34)cc2)CC1	-	-	-	-	-	99
CCOc1ccc(-c2c(C(=O)N/N=C/c3c[nH]c4ccccc34)nnn2-c2nonc2N)cc1	-	-	-	-	-	-
CCCn1c(NCc2cccc(OC)c2OC)nc2ccccc21	-	-	-	-	-	97.8
CC1CCC(NC(=O)COC(=O)CCC(=O)c2ccc(Cl)s2)CC1 (stereo not given)	-	-	-	.	-	.
CCCOC(=O)c1ccc(NC(=O)Oc2ccccc2)cc1	-	-	-	22.3	-	-
CCCn1c(=O)c2[nH]cnc2n(-c2ccccc2C)c1=O	-	-	-	-	-	-
CSc1nsc(SCC(=O)Nc2cccc(NC(C)=O)c2)n1	-	-	-	-	.	99
COc1cc(CNc2nnnn2C)cc(OC)c1OC	-	-	-	-	-	.
C(=N\Nc1nc2ccccc2[nH]1)/c1cccs1	-	-	-	-	-	99
CCOC(=O)CSc1nc2cc(OC)ccc2cc1C#N	-	-	-	-	-	.
O=C(NC1CCCCC1)c1cc(S(=O)(=O)N2CCCC2)ccc1Cl	-	-	-	-	-	.
COC(=O)CN1C(=O)C(O)(CC(=O)c2ccc(Br)cc2)c2ccccc21 (stereo not given)	-	-	-	-	-	96.5
COc1ccc(Nc2c3c(nc4ccccc24)CCCC3)cc1OC	-	-	-	-	-	99
O=C(O)C1C2C=CC(C2)C1C(=O)Nc1ccc2c(c1)OCCO2 (stereo not given)	-	-	-	.	.	-
CCn1nc(C)c(CN2CCC(n3nccc3NC(=O)Cc3ccccc3)CC2)c1C	-	-	-	-	-	-
CCC(=O)NC(c1cc(Cl)c2ccccc2c1O)C(C)C (stereo not given)	-	-	.	.	-	95
C/C(=N\NC(=O)CSc1nc2ccccc2o1)c1ccc(O)cc1	-	-	-	-	.	99
COc1ccc(C(=O)/C(=C/O)N=Nc2ccc(F)cc2)cc1	-	-	-	-	-4.7	-
Cc1ccc(O)c(N=Cc2cc(Cc3ccccc3)cc([N+](=O)[O-])c2O)c1	-	-	-	-	-	.
Cc1ccc(Cl)cc1N1CCN(C(=O)Cn2ncn3cccc3c2=O)CC1	-	-	-	-	-	-
N#CCC(=O)Nc1ccc(C(=O)OCC(=O)Nc2ccccc2-c2ccccc2)cc1	-	-	-	-	-	98
SMILES	Arrestin-AP2 inh	NLRP3 yeast inh	PolyA inhibitor	NALP1 inh	DSG3 Ab inh	ALR inh
COc1ccc(C(=O)NC(=S)N2CCN(c3ccccc3O)CC2)cc1	-	-	.	.	.	98.6
COc1ccc(C(=O)c2ccc(Cl)cc2)cc1	-	-	-	-	-	.
CCN(c1ccccc1)S(=O)(=O)c1ccc(C(=O)NCc2ccco2)cc1	-	-	.	.	-	.
COc1cc(NC(=O)C2CCCN(S(=O)(=O)c3cnc[nH]3)C2)cc(OC)c1 (stereo not given)	-	-	-	-	-	98
Cc1occc1-c1n[nH]c(=S)n1-c1ccccc1	-	-	-	-	-	94
N#Cc1c(NC(=O)C2CC=CCC2C(=O)O)sc2c1CCCCCC2 (stereo not given)	-	-	-	-	-	.
Cn1nc(C(F)(F)F)c(-c2ccccc2)c1NC(=O)CCC(=O)O	-	-	-	-	-	-
Cn1c(N)c(C(=O)NCc2ccccc2)sc1=S	-	-	-	-	-	80.5
O=C(CSc1nc2ccccc2s1)Nc1ccc(Cl)c(C(=O)O)c1	-	-	-	-	-	99
C[C@@H]1CN([C@@H](C)CO)C(=O)c2cc(Br)cnc2O[C@H]1CN(C)C(=O)c1ccc2c(c1)OCO2	.	.	.	.	-	.
CN1CCN(c2ccc(CNS(=O)(=O)Cc3ccc(Cl)cc3)cc2)CC1	-	-	-	21	.	-
CCOC(=O)c1cccc(NC(=O)C2CCCN(S(=O)(=O)c3c(C)nn(C)c3C)C2)c1 (stereo not given)	-	-	.	-	.	-
CCOc1ccc(C2Nc3ccccc3NC3=C2C(=O)CC(C)(C)C3)cc1OC (stereo not given)	-	-	-	-	-	98
C[C@@H]1CN([C@H](C)CO)C(=O)CCCn2nncc2CO[C@@H]1CN(C)S(=O)(=O)c1ccc2c(c1)OCCCO2	.	.	.	.	-	.
Cc1[nH]c2ccccc2c1SCCNC(=O)c1ccc(Br)o1	-	-	-	-	-	78
Clc1cccc2c1Sc1ccccc1CC2N1CCNCC1 (stereo not given)	-	-	-	74	.	-
COc1cc(CN2CCNC(=O)C2CC(=O)NC2CCCC2)cc(OC)c1 (stereo not given)	-	-	-	-	-	-
COc1cc(C(=O)NCc2nnc(SCC(=O)Nc3nc4ccccc4s3)o2)cc(OC)c1OC	-	-	-	-	-	-
COc1ccc(NC(=O)N(C)C[C@H]2Oc3ccc(NC(=O)NC4CCCCC4)cc3C(=O)N([C@H](C)CO)C[C@@H]2C)cc1	-	-	.	.	-	-
C[N+]1(CCCCSc2ccc(O)cc2)CCCCC1	-	-	-	-	-	99
COc1ccc(C(=O)NC2CC2)cc1OC1CCN(Cc2ccc(F)cc2Cl)CC1	-	-	-	-	-	-
Cc1ccc(O)c(Cc2cc(C)cc(Cc3cc(C)ccc3O)c2O)c1	.	.	.	.	-	.
Cc1nn(C(C)c2n[nH]c(=S)n2-c2ccc(F)cc2)c(C)c1[N+](=O)[O-] (stereo not given)	-	-	-	-	-	-
COc1ccc2nc3ccccc3nc2c1N	-	-	-	-	-	99.2
COc1cccc(NC(=O)COc2ncnc3sc(C)c(C)c23)c1	-	-	-	-	-	-
SMILES	Arrestin-AP2 inh	NLRP3 yeast inh	PolyA inhibitor	NALP1 inh	DSG3 Ab inh	ALR inh
N/C(=N\OC(=O)CCC1CCCC1)c1ccc([N+](=O)[O-])cc1	-	-	-	-	-	-
CC(C)CNC(=O)C(=O)NCc1ccccn1	-	-	-	-	15.5	-
Cc1nnc(SCC(=O)Nc2ccc3c(c2)OCO3)[nH]c1=O	-	-	-	-	-	-
CC1(C)CC(=O)C2=C(C1)Nc1ccccc1NC2c1ccc(F)cc1 (stereo not given)	-	-	-	-	-	99.4
Cc1csc(C(=O)O)c1NC(=O)c1cccc([N+](=O)[O-])c1	-	-	-	-	43	-
Cc1cccc(NC(=O)C2CC(=O)n3cnnc3S2)c1 (stereo not given)	-	-	-	40	-	-
O=c1[nH][nH]c(-c2ccccc2)c1-c1ccccc1	-	.	.	.	-	.
O=C(Nc1nc2cc3c(cc2s1)OCCO3)c1ccc(N2C(=O)CCC2=O)cc1	-	-	-	.	81	-
